High-throughput results (PubChem BioAssay)
Rows were chosen to be rich in hits. Some 4.2% of all compounds tested hit in one or more screens of this group.
CHO parental Ca: counter-screen: ATP calcium response change in parental CHO cells | parental CHO-K1, ATP-induced calcium, Fluo-8 fluorescence | inhibition, % at 5.6 µM | 0.63% of 330,000 active | AID 463079;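 active = inhibition above that plate's mean sample inhibition plus 3 SD, cut at about 26% in these data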;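 also: 0% = ATP-challenged DMSO wells and 100% = DMSO wells without ATP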
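Assay system – parental CHO cells · Reagent – ATP stimulus · Detection – intracellular calcium via Fluo-8 no-wash fluorescent dye · Evaluation – percent inhibition of ATP-evoked calcium rise, normalized to controls · Controls – ATP wells versus no-ATP DMSO wells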
TAAR1 agonist: human TAAR1 agonism | activation, % at 3 µM | Q96RJ0 | CHO RD-HGA16 TAAR1, Fluo-8 calcium fluorescence; vehicle wells 0%, saturating PEA agonist 100% | 0.99% of 360,000 active;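 active = activation above the mean activation of all test compounds in the run plus 3 SD, cut at about 38% in these data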
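Assay system: CHO-derived RD-HGA16 cells with stable Gα16 and human TAAR1; timing: 17-24 h seeding, 75 min 37 °C dye, 30 min RT; read-out: % activation from peak over basal fluorescence ratio, DMSO-to-PEA scaled; measured by: kinetic Fluo-8 calcium fluorescence; benchmarks: low control DMSO, high control PEA (EC100); doses: 3 µM single concentration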
OX1R antag-1: OX1R (human) antagonism | O43613 | OX1R-expressing cells, FRET antagonist read-out | 1.8% of 330,000 active | inhibition, % at 6.6 µM; in the data active = inhibition mostly above about 38%, no sharp cut-off; inactive = mostly below about 40%;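 also: 0% = agonist challenge alone and 100% = reference antagonist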
Target sequence (O43613 whole entry, looked up): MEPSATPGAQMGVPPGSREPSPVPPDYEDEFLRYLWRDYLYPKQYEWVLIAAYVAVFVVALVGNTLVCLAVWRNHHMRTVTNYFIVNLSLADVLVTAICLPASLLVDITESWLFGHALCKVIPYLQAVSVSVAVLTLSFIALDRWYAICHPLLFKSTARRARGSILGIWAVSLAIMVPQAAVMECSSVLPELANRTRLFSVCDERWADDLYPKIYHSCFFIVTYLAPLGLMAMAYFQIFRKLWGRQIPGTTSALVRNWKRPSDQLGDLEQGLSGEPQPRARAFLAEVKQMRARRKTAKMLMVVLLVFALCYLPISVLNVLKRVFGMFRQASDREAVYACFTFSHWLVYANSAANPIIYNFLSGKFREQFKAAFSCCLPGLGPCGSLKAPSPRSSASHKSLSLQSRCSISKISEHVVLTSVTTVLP
GalR3 antag: human GalR3 antagonism; AID 651719; inhibition, % at 3 µM; 0.44% of 360,000 active; HEK293 GalR3-CNG cAMP membrane potential fluorescence; galR3 body fused to GalR1 C-terminus;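 active = inhibition above the screen-wide average plus 3 SD, cut at about 13% in these data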;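 also: forskolin and galanin both at EC90 stimulate the cells; cAMP rise reported by CNG channel membrane potential dye signal; 0% = forskolin plus galanin with DMSO and 100% = forskolin alone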
Target sequence (O60755 1-299 limits assumed): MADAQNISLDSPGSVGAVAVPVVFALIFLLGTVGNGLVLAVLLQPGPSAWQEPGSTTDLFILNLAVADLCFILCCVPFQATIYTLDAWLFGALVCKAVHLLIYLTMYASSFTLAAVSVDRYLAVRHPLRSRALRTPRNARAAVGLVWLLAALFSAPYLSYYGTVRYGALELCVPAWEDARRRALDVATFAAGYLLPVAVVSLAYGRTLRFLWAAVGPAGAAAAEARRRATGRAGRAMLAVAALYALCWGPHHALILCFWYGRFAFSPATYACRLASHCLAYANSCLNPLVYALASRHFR
OX1R antag-2: blocks the human orexin 1 receptor; AID 434989; O43613; CHO/OX1R cells, Fluo-8 calcium fluorescence, orexin A; 0.43% of 330,000 active; inhibition, % at 5 µM;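 active = inhibition above its plate's threshold, mean inhibition of all tested compounds on the plate plus 3 SD, cut at about 37% in these data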;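 also: 0% = orexin A challenge wells and 100% = SB-334867-A antagonist wells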
TAAR1 antag: antagonists of human TAAR1. Q96RJ0. CHO RD-HGA16 TAAR1, Fluo-8 calcium fluorescence, antagonist. inhibition, % at 3 µM. 1.5% of 360,000 active;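 active = inhibition above a per-plate cutoff, the mean inhibition of test compounds on that plate plus 3 SD, cut at about 49% in these data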;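 also: 0% = DMSO plus EC80 beta-PEA response and 100% = DMSO alone without agonist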
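Test system – hTAAR1-expressing CHO RD-HGA16 cells, Gα16-coupled · Also added – β-PEA at EC80 concentration, post-compound challenge · Compound – 3 µM, single point · Incubation – dye loading 75 min at 37 °C, then 30 min room temperature · Measured by – Fluo-8 intracellular calcium dye fluorescence, real-time kinetic reads · Benchmarks – vehicle and agonist controls · Replicates – singlicate, one well per test compound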
TAAR1 nonsel count: nonselective antagonism, TAAR1 counter-screen; shares compounds with TAAR1 antag; inhibition, % at 3 µM; 77% of 2,400 active; counterscreen cell line, calcium fluorescence, antagonist mode; in the data active = inhibition above about 22%;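 also: CHO-Ga16 host cells stimulated with ATP at an EC80 level; 0% = agonist EC80 plus vehicle and 100% = vehicle without agonist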
TAAR1 ant conf: human TAAR1 antagonism, confirmed; shares compounds with TAAR1 antag; TAAR1-expressing cells, fluorescence antagonist read-out; inhibition, % at 3 µM; 40% of 2,400 active; AID 651785; in the data active = inhibition above about 49%;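 also: CHO-Ga16 host cells challenged with agonist PEA near its EC80; 0% = agonist at EC80 plus vehicle and 100% = vehicle with no agonist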
Ga16 ag counter: counter-screen for TAAR1 antagonists: nonselective Ga16 agonists. shares compounds with TAAR1 antag. Ga16-expressing cells, calcium fluorescence, agonist counterscreen. activation, % at 3 µM. 18% of 2,400 active. AID 651953; in the data active = activation above about 12%;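 also: 0% = vehicle wells and 100% = saturating stimulus response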
TAAR1 ag count: counter-screen for human TAAR1 antagonists: TAAR1 agonists. AID 651955. activation, % at 3 µM. hTAAR1 cell line, fluorescence activation, agonist mode. 2% of 2,400 active. shares compounds with TAAR1 antag; in the data active = activation above about 37%;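 also: CHO cells stably expressing TAAR1 with calcium dye readout; 0% = DMSO vehicle and 100% = full agonist response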
* hit, by the source's call; . = not tested or not shown.

SMILES	CHO parental Ca	TAAR1 agonist	OX1R antag-1	GalR3 antag	OX1R antag-2	TAAR1 antag	TAAR1 nonsel count	TAAR1 ant conf	Ga16 ag counter	TAAR1 ag count
COc1cc(C(=O)N/N=C/c2ccc(OC(=O)c3ccccc3Cl)cc2)ccc1O	4	13	11	-1	6	80*	30*	58*	11	35
COc1ccc(C=NN=C2c3ccccc3-c3ccccc32)cc1O	.	5	.	-3	.	11	.	.	.	.
CCCCCCN1C=CC(=C2C(=O)c3ccccc3C2=O)C=C1	-17	15	21	-10	-16	-3	.	.	.	.
O=C(NC1CCCc2c1cnn2-c1cc(F)cc(F)c1)c1ccncc1 (configuration not stated)	-12	1	7	-7	-24	-5	.	.	.	.
COCCN(Cc1ccccc1)C(=O)c1cc(-c2ccc(OC)c(OC)c2)nc2ccccc12	-25	4	27	3	-20	62*	26*	45	6	9
CCOC(=O)Cc1csc(N/N=C/c2ccc(C(F)(F)F)cc2)n1	-13	1	34	-5	-28	-3	.	.	.	.
CCc1ccccc1NC(=O)C1CC(c2ccc(OC)cc2)=NO1 (configuration not stated)	-13	-2	7	-9	-27	103*	15	7	4	6
COC(=O)c1ccccc1NC(=O)CSc1nnnn1-c1ccc(C)cc1C	0	14	-3	-2	-27	50*	30*	32	4	3
O=C(Nc1ccc(S(=O)(=O)N2CCCCC2)cc1)c1ccccc1Cl	-3	9	21	-4	-4	7	.	.	.	.
COc1ccc(NC(=O)/C(C#N)=C\c2ccc(Br)o2)cc1	9	7	24	-5	0	-5	.	.	.	.
COc1ccc(-c2cc(C(=O)N(C)Cc3ccccc3F)c3ccccc3n2)cc1OC	-5	9	38	-1	-26	78*	28*	44	7	5
COc1cc(/C=N\NC(=O)c2cccnc2)ccc1OC(=O)c1ccccc1Cl	-14	12	18	-3	-10	54*	28*	35	16*	20
CCCCN(C(C)=O)c1c(CC)nc2ccc(C(=O)NCCCN(C)C)cn12	.	0	.	-7	.	0	.	.	.	.
O=c1[nH]c(SCC2CCCCO2)nc2ccccc12 (configuration not stated)	-13	12	6	-5	-4	4	.	.	.	.
COc1ccc(NC(=O)c2ccc(-c3ccccc3)cc2)cc1S(=O)(=O)N1CCOCC1	-5	16	17	4	-2	87*	47*	61*	14*	9
Cc1cc(C(=O)CN2C(=O)NC(C)(c3cc(F)ccc3F)C2=O)c(C)n1C1CC1 (configuration not stated)	-16	21	4	-3	-12	1	.	.	.	.
O=C(COC(=O)c1ccccc1C(=O)c1ccc(Cl)c([N+](=O)[O-])c1)NC1CCCCCC1	39*	13	21	-4	48*	74*	35*	54*	9	10
CN(Cc1ccccc1)c1nc2c(c(=O)n(C)c(=O)n2C)n1CCCc1ccccc1	-9	9	6	-4	-19	49*	27*	52*	17*	40*
Cn1c(N2CCN(S(=O)(=O)c3ccc(Cl)cc3)CC2)nc2ccccc21	5	7	9	-6	-17	42	.	.	.	.
COc1ccc(C2CC(=O)Oc3c2c(=O)n(C)c2ccccc32)c(OC)c1OC (configuration not stated)	-14	8	28	1	-22	-12	.	.	.	.
COc1ccc(C2=NS(=O)(=O)N(C)C(C(=O)NCc3ccc4c(c3)OCO4)=C2)cc1	-11	3	10	.	-11	30	.	.	.	.
Cc1ccc(C2CC(=O)C(C=NCCN3CCN(CC(=O)Nc4cc(C)cc(C)c4)CC3)=C(O)C2)cc1 (configuration not stated)	.	-1	.	-3	.	8	.	.	.	.
CCN=c1sc(C(=O)NCCc2ccccc2)cc(=O)n1CC	-14	26	20	-8	-16	55*	31*	53*	11	25
CC(C)Cc1nnc(NC(=O)CCN2C(=O)c3ccccc3C2=O)s1	-7	0	9	3	-24	-15	.	.	.	.
O=C(c1ccccc1)c1ccc2nc(-c3ccc(NC(=O)c4ccccc4F)cc3)[nH]c2c1	-7	21	36	-6	1	59*	29*	59*	9	7
SMILES	CHO parental Ca	TAAR1 agonist	OX1R antag-1	GalR3 antag	OX1R antag-2	TAAR1 antag	TAAR1 nonsel count	TAAR1 ant conf	Ga16 ag counter	TAAR1 ag count
Cc1ccc(C(=O)OCC(=O)Nc2c(C)nn(-c3ccccc3)c2C)c(O)c1	.	3	.	-9	.	-18	.	.	.	.
COc1ccc(-n2nc(C(=O)NCC(=O)Nc3cccc(NC(C)=O)c3)c3ccccc3c2=O)cc1	-11	5	39	4	-11	36	.	.	.	.
CCCCC(=O)NCc1ccccc1Cl	-4	6	9	-7	-10	-13	.	.	.	.
NC(=O)CSc1nnc(-c2ccc(S(=O)(=O)N3CCCCC3)cc2)n1-c1ccccc1	-2	12	5	-8	-24	17	.	.	.	.
COc1ccc(NC(=O)c2cc(-c3ccccn3)nc3ccccc23)cc1S(=O)(=O)N(C)C	-19	22	17	-4	-6	69*	25*	43	9	10
CC(C)(C)c1ccc(C(=O)Nc2ccc(NC(=O)c3ccco3)cc2)cc1	0	11	22	3	-19	58*	22*	43	7	2
OC1=C(O)c2nc3cc(F)ccc3nc21	1	10	20	-4	-1	-19	.	.	.	.
Cc1ccc(N(Cc2cc3ccc(C)cc3[nH]c2=O)C(=O)c2ccco2)c(C)c1	-23	0	1	5	-32	104*	12	-1	3	5
Cc1noc(C)c1C(=O)Nc1nc(-c2cccs2)cs1	-20	8	15	-2	-18	8	.	.	.	.
O=C(CC1C(=O)NCCN1Cc1c(F)cccc1Cl)NCc1ccccc1 (configuration not stated)	-18	0	19	-8	-19	6	.	.	.	.
COc1ccc(Cl)cc1NC(=O)COC(=O)/C=C/c1c(C)nn(C2CCS(=O)(=O)C2)c1Cl (configuration not stated)	44*	16	56	-1	32	53*	42*	41	13*	13
